Measured values collected from several papers.
Each line is one published result; the experiments were not run side by side. pIC50: −log10 of the molar value.
Cell line: NCI-H23
Effect on: cell growth or viability

SMILES | assay | conditions | measurement | result
O=C(/C=C/c1ccc2ncn(CCCl)c(=O)c2c1)NO | SRB | 48 h | pIC50 | 5.49
COc1cccc(Oc2ccccc2NC(=O)CNC(=O)c2cccc3ccccc23)c1 | SRB | 48 h | GI50 | 0.741 µM
CCc1n(Cc2ccc3ccccc3n2)cc[n+]1Cc1ccc2ccccc2n1 | SRB | – | TGI | 8.66 µM
S=C([S][Au-][P+](CCCCCC[P+]([Au-][S]C(=S)n1cccn1)(c1ccccc1)c1ccccc1)(c1ccccc1)c1ccccc1)n1cccn1 | SRB | – | GI50 | 4.76 µM
COc1ccc(C(=O)/C=C/c2cc3c(cc2Br)OCO3)cc1S(N)(=O)=O | SRB | 48 h | GI50 | 4.3 µM
COc1cc(-c2ccc(-c3ccc(C(=N)N)nc3)s2)cc(OC)c1OC | SRB | – | GI50 | 6.4 µM
CCCc1n(Cc2ccc3ccccc3n2)cc[n+]1Cc1ccc2ccccc2n1 | SRB | – | TGI | 15 µM
COc1ccc(C(=O)/C=C/c2ccc3c(c2)OCCO3)cc1S(N)(=O)=O | SRB | 10 µM | inhibition | 27%
COc1ccc(-c2ccc(-c3ccc(C(=N)N)nc3)s2)cc1Cl | SRB | – | GI50 | 1.8 µM
COc1ccc(C(=O)/C=C/c2cccc3ccccc23)cc1S(N)(=O)=O | SRB | 10 µM | inhibition | 120%
C[C@]12CC[C@@H]3c4ccc(O)cc4CC[C@H]3[C@@H]1CC[C@@H]2O | ATP luminescence | 72 h | EC90 | 78.5 µM
O=C1NCCc2[nH]c(-c3ccncc3)cc21 | – | – | pIC50 | < 5.00
CCCCc1n(Cc2ccc3ccccc3n2)cc[n+]1Cc1ccc2ccccc2n1 | SRB | – | TGI | 7.27 µM
COc1ccc(C(=O)/C=C/c2cccc(Cl)c2Cl)cc1S(N)(=O)=O | SRB | 48 h | GI50 | 3.8 µM
O=C(/C=C/c1ccc2c(=O)n(CC3CCCCC3)cnc2c1)NO | SRB | 48 h | pIC50 | 5.64
c1ccc(-c2n(Cc3ccc4ccccc4c3)cc[n+]2Cc2ccc3ccccc3c2)cc1 | SRB | – | TGI | 2.35 µM
COc1ccc(C(=O)/C=C/c2c(F)cccc2Cl)cc1S(N)(=O)=O | SRB | 10 µM | inhibition | 116%
